{
  "source": "ChEMBL document CHEMBL3045217",
  "about": "“Factors affecting the synergy of thiabendazole, sodium bicarbonate, and heat to control postharvest green mold of citrus fruit” (J Agric Food Chem, 2008)",
  "key": {"Penicillium digitatum [1]": {"test_system": "Penicillium digitatum", "experiment": "Fungicidal activity against Penicillium digitatum infected Valenica oranges assessed as fruit weight loss at 600 mg/L treated for 1 min at 20 degC postharvest at 20 hr after fungal conidial inoculation measured after 21 days of storage at 17 degC in presence of 1% SBC (water Rvb = 11.20%)", "format": "functional"}, "Penicillium digitatum [2]": {"test_system": "Penicillium digitatum", "experiment": "Fungicidal activity against Penicillium digitatum infected Valenica oranges assessed as fruit weight loss at 400 mg/L treated for 1 min at 40 degC postharvest at 20 hr after fungal conidial inoculation measured after 7 days of storage at 17 degC in presence of 1% SBC (water Rvb = 4.49%)", "format": "functional"}, "Penicillium digitatum [3]": {"test_system": "Penicillium digitatum", "experiment": "Fungicidal activity against Penicillium digitatum infected Valenica oranges assessed as fruit weight loss at 400 mg/L treated for 1 min at 40 degC postharvest at 20 hr after fungal conidial inoculation measured after 14 days of storage at 17 degC in presence of 0.5% SBC (water Rvb = 7.90%)", "format": "functional"}, "Penicillium digitatum [4]": {"test_system": "Penicillium digitatum", "experiment": "Fungicidal activity against TBZ-sensitive Penicillium digitatum infected Valencia oranges assessed as postharvest green mold incidence at 600 mg/L treated for 1 min at 20 degC at 20 hr after fungal conidial inoculation measured after 7 days of storage at 20 degC (water Rvb = 92.5%)", "format": "functional"}, "Penicillium digitatum [5]": {"test_system": "Penicillium digitatum", "experiment": "Fungicidal activity against Penicillium digitatum infected Valenica oranges assessed as fruit weight loss at 600 mg/L treated for 1 min at 20 degC postharvest at 20 hr after fungal conidial inoculation measured after 7 days of storage at 17 degC (water Rvb = 3.13%)", "format": "functional"}, "Penicillium digitatum [6]": {"test_system": "Penicillium digitatum", "experiment": "(§1) Fungicidal activity against TBZ-resistant Penicillium digitatum infected Nova mandarins assessed as postharvest green mold incidence at 600 mg/L treated for 1 min at 20 degC at 20 hr after fungal conidial inoculation measured after 5 days of storage at 20 degC in presence of 2% SBC (water Rvb = 61.7%)", "format": "functional"}, "Penicillium digitatum [7]": {"test_system": "Penicillium digitatum", "experiment": "as §1, with “Valencia oranges” for “Nova mandarins”, “7” for “5”, “40.0%)” for “61.7%)”", "format": "functional"}, "Penicillium digitatum [8]": {"test_system": "Penicillium digitatum", "experiment": "Fungicidal activity against TBZ-resistant Penicillium digitatum infected Valencia oranges assessed as postharvest green mold incidence at 600 mg/L treated for 1 min at 20 degC at 20 hr after fungal conidial inoculation measured after 7 days of storage at 20 degC in presence of 1% SBC (water Rvb = 54.2%)", "format": "functional"}, "Penicillium digitatum [9]": {"test_system": "Penicillium digitatum", "experiment": "Fungicidal activity against TBZ-resistant Penicillium digitatum infected Valencia oranges assessed as postharvest green mold incidence at 400 mg/L treated for 1 min at 40 degC at 20 hr after fungal conidial inoculation measured after 7 days of storage at 20 degC in presence of 0.5% SBC (water Rvb = 81.7%)", "format": "functional"}, "Fruit [10]": {"test_system": "Fruit", "experiment": "Drug residues in Citrus sinensis cvs. Valencia late (Valencia oranges) at 600 mg/L treated for 1 min at 20 degC postharvest measured immediately post-drug treatment in presence of 0.5% SBC by GC analysis", "format": "ADME", "outline": "(§2)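 'Valencia' oranges were dipped 1 min in TBZ at 600 mg/L (20 °C, ±0.5, 1 or 2% wt/vol SBC), 400 mg/L (40 °C, ±SBC) or 200 mg/L (50 °C, alone), then air-dried. They were sampled at 0, 10 and 20 days at 17 °C. Peel of five fruit was frozen, and 5 g of homogenate was extracted with ethyl acetate/hexane (1/1) plus NaCl. The extract was dried under N2, taken up in acetone and analysed by GC. Results are mg/kg on a whole-fruit basis.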"}, "Fruit [11]": {"test_system": "Fruit", "experiment": "Drug residues in Citrus sinensis cvs. Valencia late (Valencia oranges) at 400 mg/L treated for 1 min at 40 degC postharvest measured immediately post-drug treatment in presence of 0.5% SBC by GC analysis", "format": "ADME", "outline": "as §2"}, "Fruit [12]": {"test_system": "Fruit", "experiment": "Drug residues in Citrus sinensis cvs. Valencia late (Valencia oranges) at 400 mg/L treated for 1 min at 40 degC postharvest measured after 10 days of storage at 17 degC by GC analysis", "format": "ADME", "outline": "as §2"}, "Inner fruit": {"test_system": "Inner fruit", "experiment": "Drug residues in Citrus sinensis cvs. Salustiana (Salustiana oranges) inner fruit at 600 mg/L treated for 1 min at 50 degC postharvest measured after overnight incubation at 17 degC by GC analysis", "format": "ADME", "outline": "(§3)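 'Salustiana' oranges were washed with water and air-dried. They were dipped 1 or 3 min in TBZ 600 mg/L at 20 or 50 °C, or 1 min in TBZ 600 mg/L plus 2% SBC at 20 °C, then dried overnight at 17 °C in the dark. Surface residue was taken by water extraction and wax residue by chloroform extraction. Inner residue was measured in fruit after both extractions. Extracts were dried under N2, taken up in acetone and analysed by GC. Values are mg/kg on a whole-fruit basis.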"}, "Penicillium digitatum [13]": {"test_system": "Penicillium digitatum", "experiment": "Fungicidal activity against Penicillium digitatum infected Valenica oranges assessed as fruit weight loss at 600 mg/L treated for 1 min at 20 degC postharvest at 20 hr after fungal conidial inoculation measured after 7 days of storage at 17 degC in presence of 2% SBC (water Rvb = 3.94%)", "format": "functional"}, "Fruit [14]": {"test_system": "Fruit", "experiment": "Drug residues in Citrus sinensis cvs. Valencia late (Valencia oranges) at 400 mg/L treated for 1 min at 40 degC postharvest measured after 20 days of storage at 17 degC in presence of 0.5% SBC by GC analysis", "format": "ADME", "outline": "as §2"}, "Penicillium digitatum [15]": {"test_system": "Penicillium digitatum", "experiment": "Fungicidal activity against TBZ-resistant Penicillium digitatum infected Nova mandarins assessed as postharvest green mold incidence at 600 mg/L treated for 1 min at 20 degC at 20 hr after fungal conidial inoculation measured after 5 days of storage at 20 degC (water Rvb = 100%)", "format": "functional"}, "Cuticular wax": {"test_system": "Cuticular wax", "experiment": "Drug residues in Citrus sinensis cvs. Salustiana (Salustiana oranges) cuticular wax at 600 mg/L treated for 1 min at 50 degC postharvest measured after overnight incubation at 17 degC by GC analysis", "format": "ADME", "outline": "as §3"}, "Penicillium digitatum [16]": {"test_system": "Penicillium digitatum", "experiment": "Fungicidal activity against Penicillium digitatum infected Valenica oranges assessed as fruit weight loss at 600 mg/L treated for 1 min at 20 degC postharvest at 20 hr after fungal conidial inoculation measured after 14 days of storage at 17 degC in presence of 0.5% SBC (water Rvb = 7.44%)", "format": "functional"}, "Penicillium digitatum [17]": {"test_system": "Penicillium digitatum", "experiment": "Fungicidal activity against TBZ-resistant Penicillium digitatum infected Valencia oranges assessed as postharvest green mold incidence at 400 mg/L treated for 1 min at 40 degC at 20 hr after fungal conidial inoculation measured after 7 days of storage at 20 degC (water Rvb = 90.0%)", "format": "functional"}, "Penicillium digitatum [18]": {"test_system": "Penicillium digitatum", "experiment": "Fungicidal activity against Penicillium digitatum infected Valenica oranges assessed as fruit weight loss at 600 mg/L treated for 1 min at 20 degC postharvest at 20 hr after fungal conidial inoculation measured after 21 days of storage at 17 degC (water Rvb = 7.98%)", "format": "functional"}, "Penicillium digitatum [19]": {"test_system": "Penicillium digitatum", "experiment": "Fungicidal activity against Penicillium digitatum infected Valenica oranges assessed as fruit weight loss at 400 mg/L treated for 1 min at 40 degC postharvest at 20 hr after fungal conidial inoculation measured after 21 days of storage at 17 degC in presence of 1% SBC (water Rvb = 12.71%)", "format": "functional"}, "Penicillium digitatum [20]": {"test_system": "Penicillium digitatum", "experiment": "Fungicidal activity against Penicillium digitatum infected Valenica oranges assessed as fruit weight loss at 200 mg/L treated for 1 min at 50 degC postharvest at 20 hr after fungal conidial inoculation measured after 21 days of storage at 17 degC (water Rvb = 8.83%)", "format": "functional"}, "Fruit [21]": {"test_system": "Fruit", "experiment": "Drug residues in Citrus sinensis cvs. Valencia late (Valencia oranges) at 400 mg/L treated for 1 min at 40 degC postharvest measured after 10 days of storage at 17 degC in presence of 2% SBC by GC analysis", "format": "ADME", "outline": "as §2"}},
  "data": [
    {"molecule": "c1ccc2[nH]c(-c3cscn3)nc2c1", "note": "[THIABENDAZOLE]", "values": [
      {"measurement": "Activity", "setting": "Penicillium digitatum [1]", "result": 12.35, "unit": "%"},
      {"measurement": "Activity", "setting": "Penicillium digitatum [2]", "result": 3.98, "unit": "%"},
      {"measurement": "Activity", "setting": "Penicillium digitatum [3]", "result": 8.39, "unit": "%"},
      {"measurement": "Activity", "setting": "Penicillium digitatum [4]", "result": 31.7, "unit": "%"},
      {"measurement": "Activity", "setting": "Penicillium digitatum [5]", "result": 3.59, "unit": "%"},
      {"measurement": "Activity", "setting": "Penicillium digitatum [6]", "result": 40, "unit": "%"},
      {"measurement": "Activity", "setting": "Penicillium digitatum [7]", "result": 21.7, "unit": "%"},
      {"measurement": "Activity", "setting": "Penicillium digitatum [8]", "result": 25, "unit": "%"},
      {"measurement": "Activity", "setting": "Penicillium digitatum [9]", "result": 14.2, "unit": "%"},
      {"measurement": "Drug uptake", "setting": "Fruit [10]", "result": 1.25, "unit": "mg/kg"},
      {"measurement": "Drug uptake", "setting": "Fruit [11]", "result": 0.79, "unit": "mg/kg"},
      {"measurement": "Drug uptake", "setting": "Fruit [12]", "result": 0.89, "unit": "mg/kg"},
      {"measurement": "Drug uptake", "setting": "Inner fruit", "result": 0.17, "unit": "mg/kg"},
      {"measurement": "Activity", "setting": "Penicillium digitatum [13]", "result": 4.81, "unit": "%"},
      {"measurement": "Drug uptake", "setting": "Fruit [14]", "result": 0.79, "unit": "mg/kg"},
      {"measurement": "Activity", "setting": "Penicillium digitatum [15]", "result": 98.3, "unit": "%"},
      {"measurement": "Drug uptake", "setting": "Cuticular wax", "result": 0.54, "unit": "mg/kg"},
      {"measurement": "Activity", "setting": "Penicillium digitatum [16]", "result": 8.15, "unit": "%"},
      {"measurement": "Activity", "setting": "Penicillium digitatum [17]", "result": 55.8, "unit": "%"},
      {"measurement": "Activity", "setting": "Penicillium digitatum [18]", "result": 8.85, "unit": "%"},
      {"measurement": "Activity", "setting": "Penicillium digitatum [19]", "result": 12.11, "unit": "%"},
      {"measurement": "Activity", "setting": "Penicillium digitatum [20]", "result": 8.54, "unit": "%"},
      {"measurement": "Drug uptake", "setting": "Fruit [21]", "result": 0.65, "unit": "mg/kg"}
    ]}
  ]
}
